NR3A LBD binder: modulates the human NR3A ligand-binding domain; NR3A LBD differential scanning fluorimetry, Tm shift; 0% = protein alone, 100% = glycine-bound protein; Tm shift relative to glycine control, % at 25 µM; actives 2.5% (n = 340,000); AID 1259313;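 active = melting temperature shift of at least 10% of the positive control shift, at one fixed dose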
ZTA DNA inh: counter-screen for EBNA-1 inhibitors: inhibitors of Epstein-Barr virus ZTA. inhibition, % at 11 µM. AID 2234. ZTA-DNA binding, fluorescence polarization. P03206. actives 0.15% (n = 320,000); in the data active = inhibition above about 33%
Target sequence (P03206 whole entry, looked up): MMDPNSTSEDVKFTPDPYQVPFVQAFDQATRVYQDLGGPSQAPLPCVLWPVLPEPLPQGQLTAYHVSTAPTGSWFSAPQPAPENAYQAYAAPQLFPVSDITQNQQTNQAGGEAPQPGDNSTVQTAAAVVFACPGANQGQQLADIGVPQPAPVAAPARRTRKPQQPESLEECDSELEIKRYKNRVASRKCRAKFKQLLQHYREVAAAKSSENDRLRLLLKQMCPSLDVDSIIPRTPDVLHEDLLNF
NS3 helicase inh: inhibitors of Hepatitis C virus NS3 helicase; NS3 helicase DNA unwinding, Cy5 molecular beacon fluorescence; inhibition, % at 10.9 µM; actives 0.56% (n = 290,000);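 active = inhibition above the mean of all tested compounds plus 3 SD, set per campaign, cut at about 35% in these data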;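 also: 0% = DMSO wells and 100% = thioflavine S control wells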
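Compound dosing – single dose, 10.9 µM nominal final, DMSO 0.8% final · System – NS3 helicase fragment of HCV · Buffer or medium – MOPS pH 6.5, MgCl2, DTT, Tween20, BSA · Signal – Cy5 beacon fluorescence read at start and 1 h · Also added – annealed dual-labelled DNA beacon duplex, ATP-started · Schedule – 1 h at 25 °C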
FGF22 binding: shifts melting point of recombinant human FGF22. activity (Tm shift, normalised), % at 9.99 µM. Q9HCT0. actives 1.5% (n = 340,000). recombinant FGF22 thermal shift, SYPRO orange fluorescence; percent of sucrose octasulfate shift, DMSO zero. AID 651658;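 active = mean Tm shift, scaled 0 neutral to 100 positive control, at about 1.3% or above, every replicate too, limit read from the data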
Target sequence (Q9HCT0 whole entry, looked up): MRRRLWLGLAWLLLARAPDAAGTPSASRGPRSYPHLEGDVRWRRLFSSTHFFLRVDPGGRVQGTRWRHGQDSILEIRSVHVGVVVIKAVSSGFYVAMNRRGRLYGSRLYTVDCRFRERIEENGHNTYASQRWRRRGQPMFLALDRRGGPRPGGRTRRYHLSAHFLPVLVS
EBNA-1 inhibitor: blocks EBNA-1 binding to DNA; actives 0.34% (n = 300,000); EBNA-1 DNA binding, fluorescence polarization; inhibition, % at 14.8 µM; in the data active = inhibition above about 28%
DNA FID counter: counter-screen for HCV NS3 helicase inhibitors: DNA intercalator displacement; inhibition, % at 7.9 µM; DNA fluorescent intercalator displacement, fluorescence; actives 0.17% (n = 290,000); in the data active = inhibition above about 37%;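 also: 0% = vehicle and 100% = reference compound; higher means more ethidium bromide displaced from hairpin DNA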
Active calls of the source: *; . = no result shown. This is a sample that favours compounds with a hit; in the whole collection about 3.6% have one here.

SMILES | NR3A LBD binder | ZTA DNA inh | NS3 helicase inh | FGF22 binding | EBNA-1 inhibitor | DNA FID counter
COc1cc2c(cc1Cl)/C(=C\CCN(C)C)c1ccccc1S2 | 18.0* | -0.3 | -70.2 | . | -10.8 | 16.9
Cc1ccccc1C[n+]1cccc2ccccc21 | 12.9* | -7.9 | . | 0.3 | -1.0 | .
O=C(CC(CC(=O)c1ccccc1)c1ccccn1)c1ccccc1 | -0.5 | . | . | 44.1* | . | .
CCCCN1CC(COCc2ccccc2)Oc2cccc(Oc3ccccc3)c2S1(=O)=O (stereo not given) | -3.8 | . | . | 0.2 | . | .
COc1ccc(C(=O)NCC(=O)N2CCCC(C)C2)cc1OC (stereo not given) | 0.1 | 3.9 | -7.6 | 43.1* | -12.5 | -5.7
Cc1cc(S(=O)(=O)N2CCCC2)c(C)s1 | 4.5 | -3.2 | 4.0 | . | 2.1 | -2.0
C[C@@H]1CN([C@@H](C)CO)C(=O)c2cccc(NC(=O)c3ccncc3)c2O[C@@H]1CN(C)S(C)(=O)=O | . | . | . | 0.1 | . | .
Cc1ccc(SCCC(=O)Nc2ccccc2C(=O)NC(C)C)cc1 | 14.3* | -6.7 | -16.2 | . | -1.3 | -18.5
Oc1ccc(/C=C/c2ccc3ccccc3n2)cc1 | 19.1* | 4.1 | 1.1 | 0.3 | -0.4 | 8.9
Cc1cc(C(C#N)c2ccccc2F)n2ncnc2n1 (stereo not given) | 14.6* | 6.1 | -1.3 | 0.2 | -2.6 | 10.7
CCOc1ccc2nc(SCc3cccc(C)c3)nc(C)c2c1 | 14.8* | 9.1 | -2.2 | . | 4.9 | -5.4
C[C@@H]1CCCCO[C@@H](CN(C)C(=O)Cc2ccccc2)[C@@H](C)CN([C@H](C)CO)C(=O)c2cc(NC(=O)Cc3ccccc3)ccc2O1 | . | . | . | -0.1 | . | .
Oc1ccc(-c2[nH]ncc2-c2cnn(-c3ccccc3)c2)c(O)c1 | -1.2 | 12.0 | -1.6 | 0.0 | 5.2 | -11.8
O=C1NC(c2ccccc2)(C(F)(F)F)C(=O)N1Cc1cccnc1 (stereo not given) | 19.7* | -10.9 | 5.1 | . | -4.8 | -2.9
COCCNc1c2c(c(C#N)c3nc4ccccc4n13)CCCC2 | -0.9 | 18.8 | -2.6 | 0.1 | 6.9 | -27.0
O=S(=O)(c1ccccc1)c1cnn2c(C(F)(F)F)cc(-c3ccccc3)nc12 | -2.3 | -9.3 | -5.2 | . | 3.7 | 5.5
COc1ccc(OC)c(Nc2cc(C(=O)NCCCN3CCOCC3)c3ccccc3n2)c1 | 3.5 | 0.5 | -48.7 | . | 0.2 | 41.1*
C[C@@H]1CN([C@@H](C)CO)C(=O)c2cccc(NS(=O)(=O)c3cn(C)cn3)c2O[C@@H]1CN(C)C(=O)NC1CCCCC1 | . | . | . | 1.2 | . | .
COc1ccc(S(=O)(=O)N2CCN(C(=O)COc3ccccc3)CC2)cc1 | -0.9 | -22.3 | 0.6 | 43.2* | 6.7 | -0.2
CC(C)C(C(=O)NCc1ccccc1)N(CC1CCCO1)C(=O)CNS(=O)(=O)c1ccccc1 (stereo not given) | -0.9 | -3.7 | 3.7 | 0.4 | -11.8 | -35.3
C[C@@H]1CC[C@H](Cc2ccc(-n3cccc3)cc2)N1C(=O)OC(C)(C)C | . | . | . | -0.3 | . | .
COc1ccc(-n2nc(C(=O)NCC(=O)NCC3COc4ccccc4O3)c3ccccc3c2=O)c(OC)c1 (stereo not given) | -2.2 | 8.1 | 2.9 | 43.8* | 0.4 | -26.4
COc1ccc(OC)c(NC(=S)NN2CCN(C)CC2)c1 | -2.7 | 2.1 | -0.7 | . | -3.7 | 3.7
O=C(Nc1ccc(N=Nc2ccccc2)cc1)c1ccccc1Cl | 14.6* | 16.9 | -3.1 | . | -0.4 | 2.3
CN(C)CC(=O)Nc1ccc2c(c1)[C@@H]1C[C@H](CC(=O)NCCc3ccccc3)O[C@@H](CO)[C@@H]1O2 | . | . | . | 0.1 | . | .
SMILES | NR3A LBD binder | ZTA DNA inh | NS3 helicase inh | FGF22 binding | EBNA-1 inhibitor | DNA FID counter
CCC(Sc1nc(C)cc(C)n1)C(=O)Nc1cc(C)on1 (stereo not given) | 3.5 | -18.4 | -2.3 | 43.5* | 7.6 | -4.3
COc1ccc2c3c([nH]c2c1)[C@@H](CO)N(Cc1ccccc1F)CC31CCN(C(=O)C2CCCC2)CC1 | . | . | . | 0.2 | . | .
Cc1ccc2nc(-c3ccc(NC(=O)C(C)Sc4nncs4)cc3)sc2c1 (stereo not given) | 14.3* | -1.9 | . | 0.0 | 19.2 | .
OCC1CCCN(Cc2cn(Cc3ccccc3)nc2-c2cc3ccccc3o2)C1 (stereo not given) | -0.1 | -14.2 | -33.5 | 43.0* | -2.8 | 27.5
O=C(O)c1ccc2c(c1)C(=O)/C(=C/c1ccccc1)C2=O | 26.1* | 10.5 | 5.1 | 0.8 | -2.4 | -6.7
C/C(=N\OC(=O)Nc1ccc(Cl)cc1)c1ccc(F)c(F)c1 | 36.1* | -6.8 | -8.4 | -0.1 | -1.8 | -5.4
CO/N=C/C(C(C)=O)C(=O)Nc1ccc(Cl)cc1Cl (stereo not given) | -7.2 | 0.1 | 8.9 | 43.1* | -0.4 | -2.2
CCC(CC)c1nn2c(N)c(/C=C3\C(C)=Nc4ccccc43)c(=O)nc2s1 | 13.1* | -13.0 | -2.6 | 0.3 | -6.1 | -17.4
CCOc1ccccc1NC(=S)N1CCN(c2ccc(O)cc2)CC1 | 7.2 | -2.0 | -9.2 | -0.1 | -11.0 | -6.1
CCOC(=O)C1=C(C)N(C)C(=S)NC1c1ccc(Cl)cc1 (stereo not given) | -1.7 | -3.5 | -3.4 | 0.2 | 3.6 | -12.2
N#Cc1cccc(NC(=O)CC2CCCCC2)c1 | 12.2* | 3.9 | 11.4 | 0.1 | 5.8 | -5.3
C#Cc1ccc([C@@H]2C=C(C(=O)N3CCCCCCC3)O[C@H](OCC)[C@H]2CCCO)cc1 | . | . | . | 0.2 | . | .
c1ccc(N/N=C(\Cc2ncc[nH]2)c2ccccc2)cc1 | -1.7 | 8.7 | 9.2 | 42.6 | 5.5 | -4.4
CCCC(C)C(=O)Nc1ccc(Cl)cc1Cl (stereo not given) | -0.4 | -2.5 | 18.1 | . | 0.2 | -11.9
C/C=C/c1ccc(C2[C@H]3CNC[C@@H]2N3S(=O)(=O)c2c(C)noc2C)cc1 (stereo not given in full) | . | . | . | 0.0 | . | .
O=C(N/N=C/c1c(Cl)cccc1Cl)c1ccc(-n2cnnn2)cc1 | 2.8 | 15.8 | . | -0.1 | . | .
COc1ccccc1NC(=O)c1cccc(N2C(=O)C3C4C=CC(C4)C3C2=O)c1 (stereo not given) | 0.7 | -2.2 | 15.8 | 43.9* | 8.9 | -24.3
Cc1ccc2c(C)c(C(=O)NCc3ccc(S(N)(=O)=O)cc3)oc2c1C | -0.7 | 4.5 | -1.2 | 43.1* | 13.3 | 0.9
C[C@@H]1CN([C@H](C)CO)S(=O)(=O)c2ccc(-c3cncnc3)cc2O[C@@H]1CN(C)C(=O)C1CCCCC1 | . | . | . | -0.4 | . | .
C[C@@H]1CN([C@H](C)CO)C(=O)Cc2cc(NC(=O)Cc3ccccc3)ccc2O[C@H]1CN(C)Cc1ccc(C(F)(F)F)cc1 | . | . | . | -0.5 | . | .
COc1ccc(/C=N/NC(=O)c2ccc(O)cc2)cc1CN1CCCc2ccccc21 | 27.1* | 2.5 | -14.3 | . | -3.9 | -4.8
N=c1c(C(=O)NCCN2CCOCC2)cc2c(=O)n3ccccc3nc2n1CCCN1CCOCC1 | -1.6 | -3.4 | 11.5 | -0.3 | -7.9 | 76.2*
C[C@H](CO)N1C[C@H](C)[C@@H](CN(C)S(=O)(=O)CC(F)(F)F)OCc2ccccc2-c2c(n(C)c3ccccc23)C1=O | . | . | . | -0.3 | . | .

Bioassay records: PubChem BioAssay, several laboratories
